Compound activity deposited in PubChem by The Scripps Research Institute Molecular Screening Center.
In the library only some 4.6% were active in any assay of this set; here they are far more common.
CHO parental Ca = signal in parental CHO cells, OX1R antagonist counter-screen. parental CHO-K1, ATP-induced calcium, Fluo-8 fluorescence. inhibition, % at 5.6 µM. 0.63% of 330,000 active;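 active = inhibition above that plate's mean sample inhibition plus 3 SD, cut at about 26% in these data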
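test system = CHO parental line | reagent = ATP stimulus | measured by = intracellular calcium via Fluo-8 no-wash fluorescent dye | control set = ATP and no-ATP DMSO wells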
OX1R antag-1 = antagonists of human orexin 1 receptor (OX1R); O43613; inhibition, % at 6.6 µM; 1.8% of 330,000 active; OX1R-expressing cells, FRET antagonist read-out; in the data active = inhibition mostly above about 38%, no sharp cut-off; inactive = mostly below about 40%
Target sequence (O43613 whole entry, looked up): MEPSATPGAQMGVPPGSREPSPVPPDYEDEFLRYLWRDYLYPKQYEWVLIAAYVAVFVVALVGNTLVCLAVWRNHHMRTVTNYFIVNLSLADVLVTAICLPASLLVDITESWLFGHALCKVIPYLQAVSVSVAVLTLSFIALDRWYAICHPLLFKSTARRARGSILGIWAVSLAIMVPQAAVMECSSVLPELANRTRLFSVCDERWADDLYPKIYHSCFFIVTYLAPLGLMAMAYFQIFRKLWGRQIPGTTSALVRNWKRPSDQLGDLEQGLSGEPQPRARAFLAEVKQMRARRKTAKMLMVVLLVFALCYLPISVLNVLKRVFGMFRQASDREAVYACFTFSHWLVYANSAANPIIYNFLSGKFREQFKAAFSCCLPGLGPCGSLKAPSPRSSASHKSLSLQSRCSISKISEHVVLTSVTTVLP
TAAR1 antagonist = antagonists of human TAAR1; inhibition, % at 3 µM; Q96RJ0; 1.5% of 360,000 active; CHO RD-HGA16 TAAR1, Fluo-8 calcium fluorescence, antagonist;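 active = inhibition above a per-plate cutoff, the mean inhibition of test compounds on that plate plus 3 SD, cut at about 49% in these data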
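System: CHO RD-HGA16 cells bearing hTAAR1. Reagent: EC80 β-phenethylamine stimulus. Schedule: seeding 17-24 h prior, 75-min 37 °C, 30-min RT dye loading. Signal: Fluo-8 intracellular calcium dye fluorescence, real-time kinetic reads. Read-out: % inhibition from peak post-agonist over basal fluorescence ratio. Benchmarks: vehicle wells and EC80 agonist wells. Replicates: n of 1.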
TAAR1 agonist = human TAAR1 agonism; activation, % at 3 µM; AID 624467; Q96RJ0; 0.99% of 360,000 active; CHO RD-HGA16 TAAR1, Fluo-8 calcium fluorescence; vehicle wells 0%, saturating PEA agonist 100%;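 active = activation above the mean activation of all test compounds in the run plus 3 SD, cut at about 38% in these data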
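Benchmarks: low control DMSO, high control PEA (EC100); System: CHO RD-HGA16 cells carrying human TAAR1 plus Gα16; Detection: Fluo-8 fluorescence, 5 s baseline then 140 s kinetic read; Schedule: 17-24 h plating, Fluo-8 75 min 37 °C, 30 min RT; Read-out basis: % activation from peak over basal fluorescence ratio, DMSO-to-PEA scaled.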
GPR7 antag = blocks human GPR7 receptor signaling | 1.1% of 290,000 active | inhibition, % at 4.4 µM | GPR7-expressing cells, fluorescence antagonist assay | P48145 | AID 1861; in the data active = inhibition above about 16%, passing the limit was not always enough;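 also: cells stimulated with the agonist NPW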
Target sequence (P48145 whole entry, looked up): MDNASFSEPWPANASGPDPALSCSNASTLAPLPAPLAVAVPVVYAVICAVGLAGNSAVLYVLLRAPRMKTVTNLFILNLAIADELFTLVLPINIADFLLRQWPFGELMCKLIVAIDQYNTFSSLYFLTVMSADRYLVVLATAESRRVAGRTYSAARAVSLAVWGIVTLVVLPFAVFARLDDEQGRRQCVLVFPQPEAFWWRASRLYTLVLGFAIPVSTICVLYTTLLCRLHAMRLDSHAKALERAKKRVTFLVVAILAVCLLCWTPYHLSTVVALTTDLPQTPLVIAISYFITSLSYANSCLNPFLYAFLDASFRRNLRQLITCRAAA
OX1R antag-2 = blocks the human orexin 1 receptor. AID 434989. CHO/OX1R cells, Fluo-8 calcium fluorescence, orexin A. 0.43% of 330,000 active. O43613. inhibition, % at 5 µM;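 active = inhibition above its plate's threshold, mean inhibition of all tested compounds on the plate plus 3 SD, cut at about 37% in these data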
Of the large screens only hits and unclear results are named; the others gave an inactive call.

CCOc1cc(C)nc(N2CCC(C(=O)NCC3CCCO3)CC2)n1 (stereo unspecified)	none (no result: CHO parental Ca, OX1R antag-1, GPR7 antag, OX1R antag-2)
Cc1ccccc1NS(=O)(=O)c1cccc(-c2nnc(-c3ccccc3)o2)c1	OX1R antag-1 40
CCCCCCCCN1C(=O)[C@@H](CC(=O)NCc2cccs2)C[C@@]2(C(=O)OC)C1=C[C@H](C1CCCC1)O[C@@H]2C	none (no result: CHO parental Ca, OX1R antag-1, GPR7 antag, OX1R antag-2)
CC(NC(=O)COC(=O)c1c[nH]c2ccccc12)c1ccccc1 (stereo unspecified)	OX1R antag-1 43.2 (no result: GPR7 antag)
CC(NC(=O)Nc1ccc(Cl)c(Cl)c1)C(c1ccccc1)N1CCOCC1 (stereo unspecified)	TAAR1 agonist 57
CN(c1ccccc1C(=O)NCc1ccccc1Cl)S(=O)(=O)c1ccccc1	none
CN1OC[C@@H]2CN[C@H](c3ccc(N4CCCCC4)cc3)C[C@@H]21	none (no result: CHO parental Ca, OX1R antag-1, GPR7 antag, OX1R antag-2)
CC(C)OC(=O)/C(=C\c1ccc2c(c1)c1ccccc1n2C)NC(=O)c1ccccc1	TAAR1 antagonist 49.5
O=C(Nc1cnn(Cc2ccc(F)cc2)c1)c1cc(-c2cccs2)on1	none (no result: TAAR1 antagonist, TAAR1 agonist)
Cc1cc(C(=O)CSc2nc(N)cc(=O)[nH]2)c(C)n1-c1ccc(OC(F)F)cc1	CHO parental Ca 38
Cc1cc(C)n2nc(SCC(=O)Nc3ccc(F)cc3[N+](=O)[O-])nc2n1	OX1R antag-1 29 (no result: GPR7 antag)
Cc1ccccc1CCNC(=O)Cn1ccc2cc(S(=O)(=O)N3CCCC3)ccc21	OX1R antag-1 46
O=S(=O)(c1ccc(Br)cc1)N1CCN=C1SCc1cccc(F)c1	none
CCn1c(CCNC(=O)c2ccc(Cl)c(Cl)c2)nnc1SCCOc1ccc(OC)cc1	OX1R antag-1 40.8
O=C(Nc1cnn(Cc2ccc(F)cc2)c1)c1cnccn1	GPR7 antag 16.9
CC1C/C(=C/c2ccncc2)C(=O)/C(=C/c2ccncc2)C1 (stereo unspecified)	GPR7 antag 24
C=CCOC(=O)C1=C(C)NC(SCC(=O)Nc2nccs2)=C(C#N)C1c1ccc(Cl)cc1 (stereo unspecified)	none
CC(=O)NC1=C(N(C)C2CCS(=O)(=O)C2)C(=O)c2ccccc2C1=O (stereo unspecified)	OX1R antag-1 70
CCOCCCNC(=O)c1c(N)n(-c2ccc3c(c2)OCO3)c2nc3ccccc3nc12	none
COc1ccc(NS(=O)(=O)c2ccc(Cl)c(C(=O)O)c2)cc1S(=O)(=O)N1CCCCC1	CHO parental Ca 43
O=[N+]([O-])c1ccc(S(=O)(=O)N2CCN(c3ccc(N4CCOCC4)nn3)CC2)cc1	OX1R antag-1 46 (no result: GPR7 antag)
O=C(Nc1cccc(-c2nc3cccnc3s2)c1)c1ccco1	OX1R antag-1 64
O=S(=O)(c1cccc2nsnc12)N1CCCCC1	none
OC[C@@H]1CN(Cc2cccs2)C[C@H](n2cnc3c(NCc4ccco4)ncnc32)O1	none (no result: CHO parental Ca, OX1R antag-1, GPR7 antag, OX1R antag-2)
NC(=O)NC(=O)COC(=O)[C@H](Cc1ccccc1)NC(=O)c1cccs1	none
Cc1ccc(C(=O)Oc2cc(N)n(S(=O)(=O)c3ccc(F)cc3)n2)cc1	none
CCOc1ccc(Br)cc1S(=O)(=O)Nc1cccc(S(=O)(=O)N2CCOCC2)c1	none (no result: CHO parental Ca, OX1R antag-1, GPR7 antag, OX1R antag-2)
O=C(NCCCN1CCOCC1)c1cccc(S(=O)(=O)N2CCc3ccccc32)c1	none (no result: CHO parental Ca, OX1R antag-1, GPR7 antag, OX1R antag-2)
Cc1cccn2c(=O)c3cc(C(=O)NCCN4CCOCC4)c(=N)n(CCN4CCOCC4)c3nc12	OX1R antag-1 53
Cc1cc(NC(=O)CCC(=O)N(Cc2ccco2)C(C(=O)NC2CCCC2)c2ccccc2C)no1 (stereo unspecified)	none
Cc1ccc2c(c1)/C(=N/OS(=O)(=O)c1ccccc1)CCS2	none
COC(=O)c1cc(C(=O)OCC(=O)NC2CCCC2)cc([N+](=O)[O-])c1	none
N#C/C(=C(/O)c1ccc2c(c1)OCO2)c1nc2cc(C(F)(F)F)ccc2s1	OX1R antag-1 58
CS(=O)(=O)N(CC(=O)N1CCCC1)c1ccccc1Br	none
C=CCn1c(=N)n(CC(=O)c2cccc([N+](=O)[O-])c2)c2ccccc21	OX1R antag-1 39
COc1cccc(NC2=Nc3cccc4cccc2c34)c1	OX1R antag-1 72
O=S(=O)(c1cccc2nsnc12)N1CCCC1	none
CN(C)CC(CCC(CN(C)C)C(=O)c1ccccc1)C(=O)c1ccccc1 (stereo unspecified)	GPR7 antag 37.9 (no result: CHO parental Ca, OX1R antag-1, TAAR1 antagonist, TAAR1 agonist, OX1R antag-2)
CCn1c2ccccc2c2cc(NC(=O)c3cccc([N+](=O)[O-])c3)ccc21	OX1R antag-1 76.0 (no result: GPR7 antag)
Cc1cccc(CS(=O)(=O)Cc2ccc(C(=O)NC3CCCCCC3)o2)c1	none
CCOC(=O)C(Cc1ccc(O)c([N+](=O)[O-])c1)N1C(=O)c2ccccc2C1=O (stereo unspecified)	none (no result: CHO parental Ca, OX1R antag-1, GPR7 antag, OX1R antag-2)
Nc1cc(OC(=O)c2cccs2)nn1S(=O)(=O)c1ccc(F)cc1	TAAR1 agonist 41.5
Nc1ccc2c(c1)C(=O)c1ccc(N)cc1-2	none (no result: CHO parental Ca, OX1R antag-1, GPR7 antag, OX1R antag-2)
Cc1cccc(OCCN2C(=O)C(=O)c3cc(C)ccc32)c1	none
CC(=O)c1cccc(NC(=O)Nc2ccc3c(c2)N(C)C(=O)CS3)c1	TAAR1 antagonist 66
Cc1ccc(C)c(S(=O)(=O)N2CCCCC2CCNC(=O)C(=O)NC2CC2)c1 (stereo unspecified)	OX1R antag-1 35 (no result: GPR7 antag)
CN(C(=O)COC(=O)CSc1ccc(C(N)=O)cc1[N+](=O)[O-])C1CCCCC1	OX1R antag-1 47 (no result: GPR7 antag)
O=[N+]([O-])c1ccc(NCCCNS(=O)(=O)c2ccc(Cl)cc2)c(Cl)c1	GPR7 antag 54
O=C(c1nn2c(C(F)(F)F)cc(-c3ccccc3)nc2c1Cl)N1CCOCC1	none
CC(=O)Nc1ccc(N(C)C)cc1[N+](=O)[O-]	none
CCc1c(C#N)c(SCCC(=O)Nc2cccc(OC)c2)nc2c1C(=O)CC(C)(C)C2	TAAR1 antagonist 58.3
Cn1c(N=Nc2ccccc2)nc2ccccc21	OX1R antag-1 64
Cc1cc(S(=O)(=O)Nc2ccc(C(=O)NCCN3CCOCC3)cc2)ccc1F	none (no result: CHO parental Ca, OX1R antag-1, GPR7 antag, OX1R antag-2)
CCOC(=O)c1[nH]c2ccc(Cl)cc2c1NC(=O)/C=C/c1ccc2c(c1)OCO2	none
